Published values collected from several papers.
Compare with care: the assays were run in different laboratories.
Target: Mitogen-activated protein kinase kinase kinase 3 (MAP3K3, Homo sapiens, UniProt Q99759)
One construct used (Q99759 1-626): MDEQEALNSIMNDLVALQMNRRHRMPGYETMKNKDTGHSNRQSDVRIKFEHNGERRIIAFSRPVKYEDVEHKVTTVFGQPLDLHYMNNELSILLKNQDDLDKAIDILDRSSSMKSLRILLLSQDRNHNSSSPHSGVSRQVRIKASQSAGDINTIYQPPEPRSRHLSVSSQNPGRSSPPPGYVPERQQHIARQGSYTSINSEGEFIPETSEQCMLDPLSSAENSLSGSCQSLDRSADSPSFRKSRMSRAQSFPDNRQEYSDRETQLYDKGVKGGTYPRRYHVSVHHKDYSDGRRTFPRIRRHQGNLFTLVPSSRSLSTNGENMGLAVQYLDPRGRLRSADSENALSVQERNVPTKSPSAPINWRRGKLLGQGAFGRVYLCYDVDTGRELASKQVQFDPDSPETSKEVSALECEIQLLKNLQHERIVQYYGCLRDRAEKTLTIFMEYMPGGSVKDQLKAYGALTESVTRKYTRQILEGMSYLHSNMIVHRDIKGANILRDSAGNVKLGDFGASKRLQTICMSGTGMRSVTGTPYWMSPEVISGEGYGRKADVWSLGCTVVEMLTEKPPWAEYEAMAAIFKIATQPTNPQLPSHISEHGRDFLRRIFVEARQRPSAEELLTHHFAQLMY

| Structure (SMILES) | observed | action | method | tested at | measurement | value |
| --- | --- | --- | --- | --- | --- | --- |
| CN1CCN(C(=O)c2ccc(NC(=O)Nc3ccc(N(C)c4ccnc(Nc5ccc(CS(C)(=O)=O)cc5)n4)cc3)cc2)CC1 | binding |  | competition with immobilised ligand | 1 µM | remaining binding | 57% |
| CC#CC(=O)N1CCC[C@H]1c1nc(-c2ccc(C(=O)Nc3ccccn3)cc2)c2c(N)nccn12 | enzyme activity | inhibitor |  | 1 µM | inhibition | 25% |
| C#Cc1cc(-c2cc(Nc3nc(N[C@@H](C)c4ccc(F)cn4)ncc3Cl)n[nH]2)ccc1C=O | enzyme activity | inhibitor |  | 0.2 µM | inhibition | 48.8% |
| CC(C)S(=O)(=O)c1ccc2nccc(Nc3ccc4sc(C5CCCC5)nc4c3)c2c1 | enzyme activity | inhibitor |  | 1 µM | activity vs control | 105% |
| CCCCC(=O)Nc1ccc(-c2ccc3ncn(CCC)c(=O)c3c2)cn1 | binding |  | competition with immobilised ligand | 0.5 µM | remaining binding | 100% |
| C1=C/COCc2cc(ccc2OCCN2CCCC2)Nc2nccc(n2)-c2cccc(c2)COC/1 | binding |  |  | 0.1 µM | remaining binding | 53% |
| Cc1cc(O)c(-c2ccc([C@@H](C)CN(C)C)cc2)c2c1[nH]c(=O)c1sccc12 | enzyme activity | inhibitor |  | 0.1 µM | inhibition | 0.395% |
| C[C@H]1CC[C@H](n2c3cnccc3c3cnc(Nc4ccc5c(n4)CCN(C(=O)CO)C5)nc32)CC1 | binding |  | competition with immobilised ligand | 1 µM | remaining binding | 81% |
| CO[C@@H]1[C@H](N(C)C(=O)c2ccccc2)C[C@H]2O[C@]1(C)n1c3ccccc3c3c4c(c5c6ccccc6n2c5c31)C(=O)NC4 | enzyme activity | inhibitor |  | 1 µM | inhibition | 86% |
